Source: ChEMBL document CHEMBL1806372, “Cytotoxic ring A-modified steroid analogues derived from Grundmann's ketone” (Eur J Med Chem, 2011)
Calls of active or inactive are those of the source. The rule behind the calls is not given here.

Tests used:
Assay type in all cases: functional
T47D [1] = assay: Growth inhibition of human T47D cells assessed as cell growth at 10^-5 M after 48 hrs by sulforhodamine B assay; conditions: read-out: Activity
Method in brief: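 NCI 60-cell panel single-dose screen under the NCI protocol. Cells are exposed to compound at one concentration (10^-5 M) for 48 h. The end point is protein staining with sulforhodamine B. Each line is reported as percent growth of treated cells relative to untreated control cells.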

SF-295 [2] = assay: Growth inhibition of human SF295 cells assessed as cell growth at 10^-5 M after 48 hrs by sulforhodamine B assay; conditions: SF-295, 48 h, read-out: Activity
Method in brief: (§1)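 NCI-60 single high-dose screen run under the NCI protocol. Cells were incubated with compound at 10^-5 M for 48 h. The end point was determined by sulforhodamine B protein staining. Results are reported as percent growth of treated cells relative to untreated control cells.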

BT-549 = assay: Growth inhibition of human BT549 cells assessed as cell growth at 10^-5 M after 48 hrs by sulforhodamine B assay; conditions: BT-549, 48 h, read-out: Activity
Method in brief: (§2)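 NCI 60-cell panel single high-dose screen: compound applied at 10^-5 M for 48 h, endpoint by sulforhodamine B protein-binding dye. Values reported as growth percent of treated cells relative to untreated control cells.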

NCI/ADR-RES = assay: Growth inhibition of human NCI/ADR-RES cells assessed as cell growth at 10^-5 M after 48 hrs by sulforhodamine B assay; conditions: read-out: Activity; method in brief: as §1
MDA-MB-435 [3] = assay: Growth inhibition of human MDA-MB-435 cells assessed as cell growth at 10^-5 M after 48 hrs by sulforhodamine B assay; conditions: MDA-MB-435, 48 h, read-out: Activity; method in brief: as §1
Escherichia coli = assay: Antibacterial activity against Escherichia coli assessed as zone of inhibition at 5 uL and 32 degC after 36 hrs by disk diffusion method
Method in brief: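 Disc diffusion on AC agar, each strain spread evenly over the medium; test compounds given as 1% (w/v) DMSO solutions. Plates covered and incubated 36 h at 32 °C, then the diameter of the zone of inhibited growth measured in mm. Tetracycline served as antibacterial reference.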

A549 = assay: Growth inhibition of human A549 cells assessed as cell growth at 10^-5 M after 48 hrs by sulforhodamine B assay; conditions: A549, 48 h, read-out: Activity; method in brief: as §2
SK-MEL-28 = assay: Growth inhibition of human SK-MEL-28 cells assessed as cell growth at 10^-5 M after 48 hrs by sulforhodamine B assay; conditions: SK-MEL-28, 48 h, read-out: Activity; method in brief: as §1
OVCAR-4 = assay: Growth inhibition of human OVCAR4 cells after 48 hrs by sulforhodamine B assay; conditions: OVCAR-4, 48 h
Method in brief: (§3)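 GI50, TGI and LC50 were derived from log concentration versus % growth inhibition curves for each cell line. GI50 is the concentration giving a 50% decrease in net cell growth. Insensitive lines are reported as greater than the highest concentration.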

SK-MEL-2 = assay: Cytotoxicity against human SK-MEL-2 cells after 48 hrs by sulforhodamine B assay; conditions: SK-MEL-2, 48 h, read-out: LC50 (the source's name)
Method in brief: (§4)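 NCI 60 human tumour cell line panel run to the NCI protocol. GI50, TGI and LC50 come from log concentration vs % growth inhibition curves for each cell line. Lines insensitive at the top concentration are reported with ">".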

K562 = assay: Cytotoxicity against human K562 cells after 48 hrs by sulforhodamine B assay; conditions: K562, 48 h, read-out: LC50 (the source's name); method in brief: as §4
T47D [4] = assay: Growth inhibition of human T47D cells after 48 hrs by sulforhodamine B assay
Method in brief: (§5)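 NCI 60-cell panel five-dose assay. GI50, TGI and LC50 are derived from log concentration versus % growth inhibition curves. Cell lines insensitive at the top concentration are given a ">" prefix.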

CCRF-CEM = assay: Growth inhibition of human CCRF-CEM cells after 48 hrs by sulforhodamine B assay
Method in brief: (§6)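 From log concentration versus % growth curves, GI50 (50% decrease in net growth), TGI (total growth inhibition) and LC50 (net 50% loss of initial cells) are derived for each line.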

OVCAR-3 = assay: Growth inhibition of human OVCAR3 cells after 48 hrs by sulforhodamine B assay; conditions: OVCAR-3, 48 h; method in brief: as §3
MDA-MB-468 = assay: Growth inhibition of human MDA-MB-468 cells after 48 hrs by sulforhodamine B assay; conditions: MDA-MB-468, 48 h; method in brief: as §3
HOP-62 = assay: Growth inhibition of human HOP62 cells after 48 hrs by sulforhodamine B assay; conditions: HOP-62, 48 h; method in brief: as §6
MOLT-4 = assay: Cytotoxicity against human MOLT4 cells after 48 hrs by sulforhodamine B assay; conditions: MOLT-4, 48 h, read-out: LC50 (the source's name); method in brief: as §4
RPMI-8226 = assay: Cytotoxicity against human RPMI8226 cells after 48 hrs by sulforhodamine B assay; conditions: RPMI-8226, 48 h, read-out: LC50 (the source's name); method in brief: as §4
NCI-H226 = assay: Growth inhibition of human NCI-H226 cells after 48 hrs by sulforhodamine B assay; conditions: NCI-H226, 48 h; method in brief: as §3
SF-295 [5] = assay: Growth inhibition of human SF295 cells after 48 hrs by sulforhodamine B assay; conditions: SF-295, 48 h; method in brief: as §3
NCI-H23 = assay: Growth inhibition of human NCI-H23 cells after 48 hrs by sulforhodamine B assay; conditions: NCI-H23, 48 h; method in brief: as §3
NCI-H522 = assay: Cytotoxicity against human NCI-H522 cells after 48 hrs by sulforhodamine B assay; conditions: NCI-H522, 48 h, read-out: LC50 (the source's name); method in brief: as §4
HT-29 [6] = assay: Growth inhibition of human HT-29 cells after 48 hrs by sulforhodamine B assay; conditions: HT-29, 48 h; method in brief: as §6
UACC-62 = assay: Growth inhibition of human UACC62 cells after 48 hrs by sulforhodamine B assay; conditions: UACC-62, 48 h; method in brief: as §5
UO-31 = assay: Growth inhibition of human UO31 cells after 48 hrs by sulforhodamine B assay; conditions: UO-31, 48 h; method in brief: as §5
HT-29 [7] = assay: Cytotoxicity against human HT-29 cells after 48 hrs by sulforhodamine B assay; conditions: HT-29, 48 h, read-out: LC50 (the source's name); method in brief: as §4
[8] = Growth inhibition of human Hs 578T cells after 48 hrs by sulforhodamine B assay; method in brief: as §6
UACC-257 = assay: Growth inhibition of human UACC257 cells after 48 hrs by sulforhodamine B assay; conditions: UACC-257, 48 h; method in brief: as §5
MDA-MB-435 [9] = assay: Cytotoxicity against human MDA-MB-435 cells after 48 hrs by sulforhodamine B assay; conditions: MDA-MB-435, 48 h, read-out: LC50 (the source's name); method in brief: as §4
ACHN = assay: Growth inhibition of human ACHN cells after 48 hrs by sulforhodamine B assay; method in brief: as §6

SMILES: CC(C)CCC[C@@H](C)[C@H]1CC[C@H]2[C@@H]3CCN4C(=O)CCC(=O)N4[C@@H]3CC[C@]12C
- growth at 10 µM (T47D [1]): 64.4%
- growth at 10 µM (SF-295 [2]): 88.6%
- growth at 10 µM (BT-549): 84.7%
- growth at 10 µM (NCI/ADR-RES): 94.6%
- growth at 10 µM (MDA-MB-435 [3]): 97.7%
- diameter of the inhibition zone (DIZ) (Escherichia coli): 11 mm
- growth at 10 µM (A549): 84.1%
- growth at 10 µM (SK-MEL-28): 76.4%

SMILES: CC(C)CCC[C@@H](C)[C@H]1CC[C@H]2C3=CC[C@@H]4C(=O)C=CC(=O)[C@@H]4[C@@H]3CC[C@]12C
- growth at 10 µM (T47D [1]): -18.9%
- GI50 (OVCAR-4): 0.159 µM
- TGI (OVCAR-4): 0.498 µM
- CC50 (SK-MEL-2): > 100 µM
- CC50 (K562): > 100 µM
- GI50 (T47D [4]): 0.337 µM
- TGI (T47D [4]): > 100 µM
- GI50 (CCRF-CEM): 0.189 µM
- TGI (CCRF-CEM): > 100 µM
- GI50 (OVCAR-3): 0.502 µM
- TGI (OVCAR-3): > 100 µM
- GI50 (MDA-MB-468): 0.215 µM
- TGI (MDA-MB-468): 0.462 µM
- growth at 10 µM (SF-295 [2]): -25.6%
- GI50 (HOP-62): 0.63 µM
- TGI (HOP-62): > 100 µM
- growth at 10 µM (BT-549): -1.63%
- growth at 10 µM (NCI/ADR-RES): 7.87%
- CC50 (MOLT-4): > 100 µM
- CC50 (RPMI-8226): > 100 µM
- growth at 10 µM (MDA-MB-435 [3]): -16.4%
- GI50 (NCI-H226): 0.48 µM
- GI50 (SF-295 [5]): 0.141 µM
- TGI (SF-295 [5]): 0.539 µM
- GI50 (NCI-H23): 0.147 µM
- CC50 (NCI-H522): > 100 µM
- GI50 (HT-29 [6]): 0.839 µM
- TGI (HT-29 [6]): > 100 µM
- GI50 (UACC-62): 0.752 µM
- TGI (UACC-62): > 100 µM
- GI50 (UO-31): 0.072 µM
- TGI (UO-31): 0.359 µM
- diameter of the inhibition zone (DIZ) (Escherichia coli): inactive
- CC50 (HT-29 [7]): > 100 µM
- GI50 [8]: 0.817 µM
- TGI [8]: > 100 µM
- GI50 (UACC-257): 0.23 µM
- TGI (UACC-257): 0.61 µM
- growth at 10 µM (A549): 8.75%
- CC50 (MDA-MB-435 [9]): > 100 µM
- growth at 10 µM (SK-MEL-28): -48.5%
- GI50 (ACHN): 0.162 µM
- TGI (ACHN): 1.35 µM

SMILES: CC(C)CCC[C@@H](C)[C@H]1CC[C@H]2C3=CCn4c(=O)ccc(=O)n4[C@@H]3CC[C@]12C
- growth at 10 µM (T47D [1]): -75.2%
- GI50 (OVCAR-4): 0.686 µM
- TGI (OVCAR-4): 2.11 µM
- CC50 (SK-MEL-2): 3.39 µM
- CC50 (K562): > 100 µM
- GI50 (T47D [4]): 0.255 µM
- TGI (T47D [4]): 1.62 µM
- GI50 (CCRF-CEM): 0.36 µM
- TGI (CCRF-CEM): > 100 µM
- GI50 (OVCAR-3): 0.861 µM
- TGI (OVCAR-3): 2.11 µM
- GI50 (MDA-MB-468): 0.628 µM
- TGI (MDA-MB-468): 2.56 µM
- growth at 10 µM (SF-295 [2]): -99.5%
- GI50 (HOP-62): 1.33 µM
- TGI (HOP-62): 2.67 µM
- growth at 10 µM (BT-549): -30.9%
- growth at 10 µM (NCI/ADR-RES): -28.8%
- CC50 (MOLT-4): > 100 µM
- CC50 (RPMI-8226): > 100 µM
- growth at 10 µM (MDA-MB-435 [3]): -57.4%
- GI50 (NCI-H226): 1.27 µM
- TGI (NCI-H226): 3.26 µM
- GI50 (SF-295 [5]): 0.11 µM
- TGI (SF-295 [5]): 0.627 µM
- GI50 (NCI-H23): 1.42 µM
- TGI (NCI-H23): 3.58 µM
- CC50 (NCI-H522): 1.54 µM
- GI50 (HT-29 [6]): 0.616 µM
- TGI (HT-29 [6]): 2.07 µM
- GI50 (UACC-62): 0.544 µM
- TGI (UACC-62): 1.95 µM
- GI50 (UO-31): 0.237 µM
- TGI (UO-31): 1.15 µM
- diameter of the inhibition zone (DIZ) (Escherichia coli): inactive
- CC50 (HT-29 [7]): 5.51 µM
- GI50 [8]: 1.8 µM
- TGI [8]: 4.79 µM
- GI50 (UACC-257): 0.433 µM
- TGI (UACC-257): 1.55 µM
- growth at 10 µM (A549): -79.3%
- CC50 (MDA-MB-435 [9]): 7.68 µM
- growth at 10 µM (SK-MEL-28): -100%
- GI50 (ACHN): 1.04 µM
- TGI (ACHN): 2.32 µM
